{"source": "paper PMC7611434", "about": "(Bioorganic chemistry, 2020)", "key": {"[1]": {"test_system": "RUMH cells (renal cell carcinoma, c-MET-overexpressing)", "test": "cytotoxicity assay", "type": "cell-based, human", "details": "for IC50: read-out: IC50 cytotoxicity; for cytotoxic activity under hypoxia vs normoxia: 72 h, 1 % O2 vs 21 % O2", "procedure,_shortened": "(§1)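 MTT (EZ4U) viability in H1993 or in-house-established RUMH cells in RPMI 1640 with 10% FCS. Cells were seeded at 3-6x10³/well and recovered 24 h, then given increasing concentrations of test compound (final DMSO <1%). Exposure was 24 h or 72 h at 21% O₂ (normoxia) or 1% O₂ (hypoxia). IC50 came from full dose-response curves; one representative experiment in triplicate, mean ± SD.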"}, "[2]": {"test_system": "H1993 cells (non-small cell lung cancer, c-MET-dependent)", "test": "cytotoxicity assay", "type": "cell-based, human", "details": "for cytotoxic activity under hypoxia vs normoxia: H1993, 72 h, 1 % O2 vs 21 % O2; for IC50: read-out: IC50 cytotoxicity", "procedure,_shortened": "as §1"}, "[3]": {"test_system": "H2228 cells (non-small cell lung cancer, ALK-dependent)", "test": "cytotoxicity assay", "type": "cell-based, human", "details": "for cytotoxic activity under hypoxia vs normoxia: H2228, 72 h, 1 % O2 vs 21 % O2; for IC50: read-out: IC50 cytotoxicity"}, "[4]": {"test_system": "H1993 tumor cell proliferation (Ki-67)", "test": "H1993 xenograft, immunohistochemistry of Ki-67 and tumor histology", "type": "in vivo, SCID mice", "details": "24 h"}, "solubility in PBS": {"test": "solubility in PBS", "type": "physicochemical"}, "[5]": {"test_system": "HACAT (keratinocytes from human skin)", "test": "cytotoxicity in non-malignant cells", "type": "cell-based", "details": "normoxic, 72 h", "procedure,_shortened": "(§2)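 Non-malignant HACAT keratinocytes or HLF lung fibroblasts in RPMI 1640 with 10% FCS, under normoxia (37 °C, 21% O₂, 5% CO₂). Cells were seeded at 3-6x10³/well and recovered 24 h. They were then exposed for 72 h to increasing concentrations of test compound diluted from DMSO stock (final DMSO <1%). Viability was read by MTT (EZ4U), with IC50 fitted from full dose-response curves.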"}, "ALK": {"test_system": "ALK", "details": "cell-free kinase assay"}, "ERK 1/2 phosphorylation": {"test_system": "ERK 1/2 phosphorylation", "test": "Western blot of ERK 1/2 phosphorylation in H1993 cells", "type": "cell-based, human", "details": "H1993, 24 h", "procedure,_shortened": "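H1993 cells in RPMI 1640 with 10% FCS were plated at 8x10⁵ cells/dish and allowed 24 h recovery. They were exposed for 24 h to DMSO-diluted test compound (final DMSO <1%) at 21% or 1% O₂. Lysates were run on SDS-PAGE/PVDF and probed for p-ERK 1/2 (Thr202/Tyr204), ERK 1/2 and β-actin (all 1:1000), with HRP secondaries at 1:10000. Read-out: p-ERK/ERK ratio after β-actin normalisation.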"}, "[6]": {"test_system": "HLF (fibroblasts from human lung)", "test": "cytotoxicity in non-malignant cells", "type": "cell-based", "details": "normoxic, 72 h", "procedure,_shortened": "as §2"}, "[7]": {"target": "c-MET phosphorylation in H1993 tumor tissue (Homo sapiens, UniProt P08581)", "sequence (P08581 25-1390)": "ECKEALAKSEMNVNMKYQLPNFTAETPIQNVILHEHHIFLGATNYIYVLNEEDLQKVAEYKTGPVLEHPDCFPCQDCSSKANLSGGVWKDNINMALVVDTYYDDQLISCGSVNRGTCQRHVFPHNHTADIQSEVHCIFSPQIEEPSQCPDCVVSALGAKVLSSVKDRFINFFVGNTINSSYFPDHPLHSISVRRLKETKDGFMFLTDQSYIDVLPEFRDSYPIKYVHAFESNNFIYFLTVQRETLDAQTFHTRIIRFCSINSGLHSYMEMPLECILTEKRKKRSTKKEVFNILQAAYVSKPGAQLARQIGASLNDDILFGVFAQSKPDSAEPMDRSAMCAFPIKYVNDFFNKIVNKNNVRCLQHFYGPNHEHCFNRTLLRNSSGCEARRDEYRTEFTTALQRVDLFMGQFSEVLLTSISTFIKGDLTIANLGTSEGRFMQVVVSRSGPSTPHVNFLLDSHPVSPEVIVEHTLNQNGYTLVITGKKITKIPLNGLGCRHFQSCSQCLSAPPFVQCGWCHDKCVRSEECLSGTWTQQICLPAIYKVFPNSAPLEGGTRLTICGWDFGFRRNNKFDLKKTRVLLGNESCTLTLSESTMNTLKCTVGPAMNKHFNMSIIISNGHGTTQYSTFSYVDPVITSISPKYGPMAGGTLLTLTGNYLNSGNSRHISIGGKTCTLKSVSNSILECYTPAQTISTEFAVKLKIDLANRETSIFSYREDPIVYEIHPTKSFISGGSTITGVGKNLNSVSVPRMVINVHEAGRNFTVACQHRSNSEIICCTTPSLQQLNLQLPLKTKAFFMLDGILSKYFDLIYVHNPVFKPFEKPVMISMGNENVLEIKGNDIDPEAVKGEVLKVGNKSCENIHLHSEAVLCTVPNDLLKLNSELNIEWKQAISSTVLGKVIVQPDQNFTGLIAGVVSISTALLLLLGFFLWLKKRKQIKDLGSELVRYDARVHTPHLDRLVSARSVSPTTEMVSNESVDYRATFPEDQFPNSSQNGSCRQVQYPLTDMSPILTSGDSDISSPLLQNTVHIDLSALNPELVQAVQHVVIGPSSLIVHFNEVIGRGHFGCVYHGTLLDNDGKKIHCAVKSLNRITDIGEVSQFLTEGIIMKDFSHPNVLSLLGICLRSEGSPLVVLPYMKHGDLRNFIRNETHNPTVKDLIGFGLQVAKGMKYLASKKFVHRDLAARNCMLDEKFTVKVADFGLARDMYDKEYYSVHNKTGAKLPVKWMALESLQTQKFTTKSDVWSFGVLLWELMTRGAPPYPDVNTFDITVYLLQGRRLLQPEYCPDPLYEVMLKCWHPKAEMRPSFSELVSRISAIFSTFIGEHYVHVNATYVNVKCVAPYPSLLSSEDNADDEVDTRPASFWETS", "test": "H1993 xenograft, immunohistochemistry of p-c-MET", "type": "in vivo", "details": "24 h, H1993 s.c. in SCID mice"}, "[8]": {"test": "stability assay in buffer, medium and serum", "type": "in vitro ADME", "details": "pure serum (FCS), 37 °C, up to 72 h"}, "c-MET phosphorylation": {"target": "c-MET phosphorylation (Homo sapiens, UniProt P08581)", "sequence (P08581 25-1390)": "as above", "test": "Western blot of c-MET phosphorylation in H1993 cells", "type": "cell-based", "details": "H1993, 24 h"}, "[9]": {"target": "nitroreductase enzyme (E. coli) (Escherichia coli, UniProt P38489)", "sequence (P38489 whole entry)": "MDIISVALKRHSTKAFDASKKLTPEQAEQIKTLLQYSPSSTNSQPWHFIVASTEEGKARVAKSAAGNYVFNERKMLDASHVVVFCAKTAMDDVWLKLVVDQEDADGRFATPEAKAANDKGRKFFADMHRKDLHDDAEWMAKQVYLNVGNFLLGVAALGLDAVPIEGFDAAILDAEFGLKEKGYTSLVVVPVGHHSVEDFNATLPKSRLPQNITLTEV", "details": "nitroreductase + NADH, pH 7.4, 37 °C, HPLC; for conversion of prodrug by nitroreductase: after 10 min"}, "stability down to pH 1": {"test": "stability down to pH 1", "type": "physicochemical", "details": "down to pH 1, 24 h, 37 °C; data not shown"}, "c-MET": {"test_system": "c-MET", "details": "cell-free kinase assay"}, "[10]": {"details": "RUMH, 24 h treatment, MTT, 1 % O2 or 21 % O2"}, "[11]": {"details": "H1993, 24 h treatment, MTT, 1 % O2 or 21 % O2"}, "[12]": {"details": "H2228, 24 h treatment, MTT, 1 % O2 or 21 % O2"}}, "note": "Read-outs that look alike come from different tables or passages of the source.", "data": [{"compound": "Cn1c(COP(=O)(NCCBr)NCCBr)cnc1[N+](=O)[O-]", "note": "[TH-302, reference compound]", "values": [{"measurement": "IC50", "setting": "[1]; Homo sapiens, 24 h", "result": "> 25", "unit": "µM"}, {"measurement": "cytotoxic activity under hypoxia vs normoxia", "setting": "[1]; RUMH", "result": "significant anticancer activity under low oxygen levels"}, {"measurement": "cytotoxic activity under hypoxia vs normoxia", "setting": "[2]", "result": "significant anticancer activity under low oxygen levels"}, {"measurement": "IC50", "setting": "[2]; Homo sapiens, NCI-H1993, 24 h", "result": "> 25", "unit": "µM"}, {"measurement": "cytotoxic activity under hypoxia vs normoxia", "setting": "[3]", "result": "significant anticancer activity under low oxygen levels"}, {"measurement": "IC50", "setting": "[3]; Homo sapiens, NCI-H2228, 24 h", "result": "> 25", "unit": "µM"}]}, {"compound": "C[C@@H](Oc1cc(-c2cnn(C3CCNCC3)c2)cnc1N)c1c(Cl)ccc(F)c1Cl", "note": "[crizotinib, reference compound]", "values": [{"measurement": "IC50", "setting": "[1]; Homo sapiens, 24 h", "result": "~20", "unit": "µM"}, {"measurement": "Ki-67 expression in tumor tissue", "setting": "[4]; 50 mg/kg p.o., H1993 s.c. in SCID mice", "result": "slight impact"}, {"measurement": "solubility", "setting": "solubility in PBS; phosphate-buffered saline", "result": "< 0.5", "unit": "mg/mL"}, {"measurement": "IC50", "setting": "[2]; Homo sapiens, NCI-H1993, 24 h", "result": "~20", "unit": "µM"}]}, {"compound": "C[C@@H](Oc1cc(-c2cnn(C3CCNCC3)c2)cnc1NC(=O)OCc1cnc([N+](=O)[O-])n1C)c1c(Cl)ccc(F)c1Cl", "note": "[prodrug A, (1-methyl-2-nitro-1H-imidazol-5-yl)methyl (R)-(3-(1-(2,6-dichloro-3-fluorophenyl)ethoxy)-5-(1-(piperidin-4-yl)-1H-pyrazol-4-yl)pyridin-2-yl)carbamate*1.5TFA]", "values": [{"measurement": "activity against non-malignant cells in comparison to free crizotinib", "setting": "[5]", "result": "distinctly reduced activity"}, {"measurement": "lower inhibitory potential compared to crizotinib (IC50 ratio)", "setting": "ALK", "result": 42, "unit": "fold"}, {"measurement": "cytotoxic activity under hypoxia vs normoxia", "setting": "[1]; RUMH", "result": "promising hypoxia-mediated activity"}, {"measurement": "IC50", "setting": "[1]; [10]", "result": "> 25", "unit": "µM"}, {"measurement": "cell proliferation (Ki-67) in tumor tissue", "setting": "[4]; 38.5 mg/kg i.v., single dose, H1993 s.c. in SCID mice", "result": "inhibition of cell proliferation"}, {"measurement": "tumor histology (tumor:stroma ratio)", "setting": "[4]; 38.5 mg/kg i.v., single dose, data not shown", "result": "reduction of the tumor:stroma ratio"}, {"measurement": "Ki-67 expression in tumor tissue", "setting": "[4]; 89.2 mg/kg p.o., H1993 s.c. in SCID mice", "result": "did not significantly change"}, {"measurement": "inhibition of ERK 1/2 phosphorylation signal", "setting": "ERK 1/2 phosphorylation; hypoxia (1 % O2), 5 μM", "result": "~ 60%"}, {"measurement": "inhibition of ERK 1/2 phosphorylation signal", "setting": "ERK 1/2 phosphorylation; hypoxia (1 % O2), 10 μM", "result": "~ 80%"}, {"measurement": "inhibition of ERK 1/2 phosphorylation signal", "setting": "ERK 1/2 phosphorylation; normoxia (21 % O2), 5 μM", "result": "< 10", "unit": "%"}, {"measurement": "activity against non-malignant cells in comparison to free crizotinib", "setting": "[6]", "result": "distinctly reduced activity"}, {"measurement": "solubility", "setting": "solubility in PBS; phosphate-buffered saline (PBS), room temperature", "result": "> 20", "unit": "mg/mL"}, {"measurement": "c-MET phosphorylation in tumor tissue", "setting": "[7]; 38.5 mg/kg i.v., single dose", "result": "significant inhibition"}, {"measurement": "level of p-c-MET in tumor tissue", "setting": "[7]; 89.2 mg/kg p.o.", "result": "did not significantly change"}, {"measurement": "stability in pure serum", "setting": "[8]", "result": "no significant degradation"}, {"measurement": "inhibition of c-MET phosphorylation", "setting": "c-MET phosphorylation; hypoxia (1 % O2), 5 μM", "result": 40, "unit": "%"}, {"measurement": "inhibition of c-MET phosphorylation", "setting": "c-MET phosphorylation; hypoxia (1 % O2), 10 μM", "result": 70, "unit": "%"}, {"measurement": "inhibition of c-MET phosphorylation", "setting": "c-MET phosphorylation; normoxia (21 % O2), up to 10 μM", "result": "< 10", "unit": "%"}, {"measurement": "release of crizotinib as main product", "setting": "[9]", "result": "about 80%"}, {"measurement": "conversion of prodrug by nitroreductase", "setting": "[9]", "result": "complete conversion"}, {"measurement": "cytotoxic activity under hypoxia vs normoxia", "setting": "[2]", "result": "promising hypoxia-mediated activity"}, {"measurement": "IC50", "setting": "[2]; [11]", "result": "> 25", "unit": "µM"}, {"measurement": "stability at low pH", "setting": "stability down to pH 1", "result": "confirmed the stability"}, {"measurement": "cytotoxic activity under hypoxia vs normoxia", "setting": "[3]", "result": "similarly active"}, {"measurement": "IC50", "setting": "[3]; [12]", "result": "> 25", "unit": "µM"}, {"measurement": "lower inhibitory potential compared to crizotinib (IC50 ratio)", "setting": "c-MET", "result": 33, "unit": "fold"}]}, {"compound": "C[C@@H](Oc1cc(-c2cnn(C3CCNCC3)c2)cnc1NCc1cnc([N+](=O)[O-])n1C)c1c(Cl)ccc(F)c1Cl", "note": "[prodrug B, (R)-3-(1-(2,6-dichloro-3-fluorophenyl)ethoxy)-N-((1-methyl-2-nitro-1H-imidazol-5-yl)methyl)-5-(1-(piperidin-4-yl)-1H-pyrazol-4-yl)pyridin-2-amine *2TFA]", "values": [{"measurement": "lower inhibitory potential compared to crizotinib (IC50 ratio)", "setting": "ALK", "result": "> 143", "unit": "fold"}, {"measurement": "IC50 cytotoxicity", "setting": "[1]; [10]", "result": "distinct anticancer activity in a range similar to crizotinib"}, {"measurement": "release of crizotinib as main product", "setting": "[9]", "result": "no formation of crizotinib"}, {"measurement": "conversion of prodrug by nitroreductase", "setting": "[9]", "result": "could not be activated"}, {"measurement": "IC50 cytotoxicity", "setting": "[2]; [11]", "result": "distinct anticancer activity in a range similar to crizotinib"}, {"measurement": "IC50 cytotoxicity", "setting": "[3]; [12]", "result": "distinct anticancer activity in a range similar to crizotinib"}, {"measurement": "lower inhibitory potential compared to crizotinib (IC50 ratio)", "setting": "c-MET", "result": 64, "unit": "fold"}]}]}
